Source: PubChem BioAssay
Hits are enriched below; roughly 1.1% of the tested compounds scored in any of these assays.
Pemphigus Ab inh – blocks pemphigus antibody binding to human desmoglein-3 | P32926 | DSG3-coupled beads, scFv-anti-DSG3-GFP binding, flow cytometry; active compounds read low | binding (percent of control), % at 10 µM | actives 0.48% (n = 310,000) | AID 588358;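 active = binding more than 3 SD below its plate's average and above zero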;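 also: hits lower antibody fragment binding to DSG3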
Avidin fluor – compound fluoresces at 488/530 nm on avidin beads | compound fluorescence 488/530 nm, flow cytometry; active compounds read high | fluorescence (KMESF) at 10 µM | AID 1775 | actives 0.38% (n = 220,000); in the data active = fluorescence above about 47
Arrestin-AP2 inh – inhibitors of human beta-arrestin and AP2 interaction | FITC-arrestin peptide / GST-AP2 beads, flow cytometry; AP2 beta2 appendage carries R879A mutation | inhibition, % at 10 µM | actives 0.31% (n = 340,000) | AID 504490;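 active = inhibition above a set limit, near 3 SD of compounds lacking own fluorescence, cut at about 54% in these data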
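Material – AP2 appendage R879A on GSH beads · Buffer or medium – PBS with 0.05% Tween 20 and 0.1% BSA · Probe or stimulus – fluorescein-tagged arrestin peptide at 50 nM final · Incubation – compound with beads 12 min RT, then probe 1 h RT · Detection – high-throughput flow cytometry of beads, ex 488, em 535 nm · Evaluation – percent response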
GSH bead fluor – compound fluoresces at 488/530 nm on GSH beads; GSH beads flow cytometry, compound fluorescence 488/530 nm; active compounds read high; fluorescence (KMESF) at 10 µM; actives 0.25% (n = 190,000); AID 1776; in the data active = fluorescence above about 89;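 also: glutathione beads carrying GST-tagged Bcl family fusion proteins plus one bare bead set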
Each line names hits and unclear results; the compound was inactive in the other large screens.

Cc1c(C(=O)NCc2n[nH]c(=S)n2-c2ccc(F)cc2)cccc1[N+](=O)[O-]	none
Cc1ccc(S(=O)(=O)N(C)Cc2nc(-c3ccc(Br)cc3)no2)cc1	none
CCOc1ccc2noc3c2c1C(=O)c1ccccc1-3	none
CN(C)CCCn1c(=S)[nH]c2ccccc2c1=O	none
COc1cc(C(=O)NCCC(C)C)ccc1OCc1ccc(Cl)cc1Cl	none
COc1cc(OC)c(/C=N/NC(=O)c2ccc(NC(C)=O)cc2)cc1Br	Pemphigus Ab inh 74
Brc1ccc(C2Nc3cccc4cccc(c34)N2)o1	Arrestin-AP2 inh 54
CCN(CC)c1ccc(NC(=O)CCCCC(=O)Nc2ccc(N(CC)CC)cc2)cc1	Pemphigus Ab inh 87.8 (no result: Avidin fluor, GSH bead fluor)
CS(=O)(=O)Nc1ccc(C(=O)NCCSCc2ccco2)cc1	none
CC(C)C12CN3CC(C(C)C)(CN(C1)C3c1ccccc1)C2O (stereo not given)	GSH bead fluor 253
Cc1cc(C(F)F)nn1CC(=O)NC1C(=O)N2C(C(=O)O)=C(CSc3nnnn3C)CSC12 (stereo not given)	Avidin fluor 58
O=C(NCC1OCCc2ccccc21)c1ccc(NC(=O)c2ccccc2Cl)cc1 (stereo not given)	none
Cc1ccc(-c2nn3c(C)nnc3s2)cc1NC(=O)C(C)C	Pemphigus Ab inh 82
CCc1cc(=O)oc2cc(C)c(CN3CCCC(C)C3)c(O)c12 (stereo not given)	none
CNCc1ccccc1Sc1ccc(O)c(O)c1	Pemphigus Ab inh 56.9
Cc1ccc(-c2nnc(SCC(=O)N3CCCC3)o2)cc1	GSH bead fluor 259
COc1ccc(NC(=O)c2ccc(CN3CCN(c4ccccc4)CC3)cc2)cc1	none (no result: Pemphigus Ab inh)
Cn1c(=NC(=O)c2ccccc2[N+](=O)[O-])sc2cc(S(C)(=O)=O)ccc21	Pemphigus Ab inh 85.8
Cc1ccc(-c2nn3c(C)nnc3c3ccccc23)cc1S(=O)(=O)NCCO	Avidin fluor 73
Cc1ccc(NS(=O)(=O)c2cc(C(=O)Nc3cccnc3)ccc2C)cc1	none (no result: Avidin fluor, GSH bead fluor)
CCCc1nnc(NC(=O)c2cc3ccccc3oc2=O)s1	none
O=C(NC(=S)Nc1cc(S(=O)(=O)N2CCOCC2)ccc1N1CCOCC1)C1CCCC1	none (no result: Pemphigus Ab inh, Arrestin-AP2 inh)
CCn1c(SCC(=O)N2CCN(c3ccccc3)CC2)nnc1-c1ccncc1	GSH bead fluor 148 (no result: Pemphigus Ab inh, Arrestin-AP2 inh)
CCOc1ccc(NC(=O)c2ccc3c(c2)S(=O)(=O)N=C2CCCCCN23)cc1	Pemphigus Ab inh 77.5 (no result: Avidin fluor, Arrestin-AP2 inh, GSH bead fluor)
COc1ccc(-c2cc(C(F)F)n3ncc(C(=O)Nc4c(C)n(C)n(-c5ccccc5)c4=O)c3n2)cc1	none
Cc1cc(C)c2[nH]c(=O)c(CN(Cc3cccs3)C(=S)NCC3CCCO3)cc2c1 (stereo not given)	Pemphigus Ab inh 85
O=Cc1ccc([B-](F)(F)F)s1	none (no result: Avidin fluor, GSH bead fluor)
COc1ccccc1N1CCN(CC(O)COc2ccc(C)cc2C)CC1 (stereo not given)	none (no result: Avidin fluor, GSH bead fluor)
CC(C)C(=O)N(Cc1ccccc1)c1ccccn1	Avidin fluor 116
CC(NC(=O)CN1CCN(CC(=O)Nc2ccccc2Cl)CC1)c1ccc(Br)cc1 (stereo not given)	none (no result: Avidin fluor, GSH bead fluor)
N#CC1C(=O)c2ccccc2C1c1ccccc1 (stereo not given)	none (no result: Avidin fluor, GSH bead fluor)
Cc1ccc(C(=O)N(CC(=O)NC2CCCC2)c2cccc(F)c2)s1	none (no result: Avidin fluor, GSH bead fluor)
CC(NC(=O)CNC(=O)c1sc2ccccc2c1Cl)c1ccc(S(N)(=O)=O)cc1 (stereo not given)	none (no result: Avidin fluor, GSH bead fluor)
CN1CC(=O)N(CCOc2ccccc2)C1=O	GSH bead fluor 263
CCc1cc2c(=O)oc(-c3ccccc3F)nc2s1	Pemphigus Ab inh 79 (no result: Avidin fluor, GSH bead fluor)
COc1cccc(C(c2cccc(OC)c2)c2ccccc2C(=O)O)c1	none (no result: Avidin fluor, GSH bead fluor)
Cc1ccc2nc(SCC(=O)Nc3ccc(C)c(Cl)c3)nc(=O)n2c1	none (no result: Avidin fluor, GSH bead fluor)
C/C(=N\OC(=O)c1ccc(F)cc1)c1sc(-c2ccccc2)nc1C	none (no result: Pemphigus Ab inh)
Cc1nc2cc(N3CCCCC3)c(NC(=O)c3cccnc3)cc2c(=O)n1Cc1ccccc1	none
O=C(CSc1nnc(-c2ccccc2)o1)Nc1ccccc1F	Avidin fluor 91
O=C(O)c1cccc2cc(-c3ccccc3)oc(=O)c12	none (no result: Avidin fluor, GSH bead fluor)
O=C(NCC(=O)N1CCN(S(=O)(=O)/C=C/c2ccccc2)CC1)c1ccccc1F	none
COc1cc(C(=O)N2CCN(C(=O)CC(C)C)CC2)cc(OC)c1OC	Avidin fluor 120
